Compound activity: PubChem, Broad Institute
IDH1 R132H inh: inhibitors of human IDH1 R132H; O75874; IDH1 R132H reductase, diaphorase/resazurin fluorescence, 60 min; inhibition, % at 10 µM; 70,000 compounds, 0.18% hits; AID 624101; in the data active means inhibition above about 34%; inconclusive means no clear call, values can overlap the other calls; inactive means below about 11%;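 further: 0% = DMSO and 100% = no enzyme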
T cruzi growth-1: T. cruzi proliferation inhibition; 77,000 compounds, 5.9% hits; T. cruzi beta-gal in NIH3T3, GalScreen luminescence, 90 h; inhibition, % at 8.34 µM;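 active means mean inhibition above about 93%, with at least 55% of replicates each passing it, limit read from the data, passing the limit was not always enough; inconclusive means only one of those two conditions holds; inactive means neither condition holds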
KDM4C inh: blocks human GASC-1 (KDM4C) demethylase activity; 96,000 compounds, 0.15% hits; AID 720574; inhibition, % at 12.5 µM; GST-KDM4C 2-372, H3K9me3 peptide, LANCE TR-FRET;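 active means mean replicate inhibition above about 25%, with at least 55% of replicates also reaching it, limit read from the data, passing the limit was not always enough; inconclusive means only one of those two conditions met; inactive means neither condition met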
Target sequence (Q9H3R0 2-372 limits assumed): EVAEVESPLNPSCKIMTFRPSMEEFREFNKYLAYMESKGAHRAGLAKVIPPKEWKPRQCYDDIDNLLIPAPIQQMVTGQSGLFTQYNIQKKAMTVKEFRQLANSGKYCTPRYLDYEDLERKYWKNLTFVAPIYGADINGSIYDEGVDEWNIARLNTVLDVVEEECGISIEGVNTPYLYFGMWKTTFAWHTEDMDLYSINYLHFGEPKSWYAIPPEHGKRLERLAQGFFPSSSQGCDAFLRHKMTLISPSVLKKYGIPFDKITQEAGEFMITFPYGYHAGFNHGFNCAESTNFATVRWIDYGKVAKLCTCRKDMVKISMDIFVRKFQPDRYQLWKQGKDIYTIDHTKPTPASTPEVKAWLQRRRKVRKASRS
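reagent = H3K9me3 peptide substrate, Fe(II), 2-oxoglutarate | system = GST-tagged GASC-1 (JMJD2C) catalytic fragment, aa 2-372 | amount = enzyme final amount 10 nM | read-out = Fall in 671/618 emission ratio as inhibition | medium = HEPES buffer, pH 7.5, plus ascorbate | schedule = 30 min reaction, 60 min detection, RT | measured by = LANCE TR-FRET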
T cruzi growth-2: inhibitors of T. cruzi proliferation; inhibition, % at 8.35 µM; AID 651739; T. cruzi beta-gal in NIH3T3, GalScreen luminescence, 90 h; 5,600 compounds, 72% hits; shares compounds with T cruzi growth-1;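 active means mean replicate inhibition above about 95% and at least 55% of replicates individually reaching it, limit read from the data; inconclusive means only one of the two criteria is met; inactive means neither criterion is met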
T cruzi growth-3: blocks T. cruzi growth in NIH3T3 host cells | AID 651740 | T. cruzi beta-gal in NIH3T3, GalScreen luminescence, 90 h | inhibition, % at 2.09 µM | shares compounds with T cruzi growth-1 | 5,600 compounds, 21% hits;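 active means mean inhibition above about 95%, with at least 55% of replicates also reaching it, limit read from the data; inconclusive means meets just one of the two conditions; inactive means meets neither condition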;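 further: plate controls were neutral control median for no effect and positive control median for full effect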
3T3 cytotox: cytotoxicity in mouse NIH/3T3 fibroblasts | shares compounds with T cruzi growth-1 | NIH/3T3 viability, CellTiter-Glo ATP luminescence, 90 h | cytotoxicity (signal decrease), % at 8.35 µM | 5,600 compounds, 14% hits;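 active means mean signal decrease across replicates above about 35% based on untreated-well scatter, with enough replicates individually passing, limit read from the data; inconclusive means no rule stated though some were filed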;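 further: 0% = median of neutral control wells and 100% = median of positive control wells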
NIH3T3 tox 2: kills mouse NIH/3T3 fibroblasts | NIH/3T3 viability, CellTiter-Glo ATP luminescence, 90 h | 5,600 compounds, 56% hits | shares compounds with T cruzi growth-1 | inhibition, % at 24.9 µM;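 active means mean loss of cell viability signal at or above a set limit, and enough replicates individually reaching it; inconclusive means meets only the mean limit or only the replicate share; inactive means meets neither condition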;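 further: 0% = median of neutral control wells and 100% = median of positive control wells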
Numbers without * were called inactive; ? = inconclusive; . = no result given. Shown is part of a subset that was picked to be rich in hits.

SMILES | IDH1 R132H inh | T cruzi growth-1 | KDM4C inh | T cruzi growth-2 | T cruzi growth-3 | 3T3 cytotox | NIH3T3 tox 2
C[C@@H]1CCCCO[C@@H](CN(C)S(=O)(=O)c2ccc(F)cc2)[C@H](C)CN([C@@H](C)CO)C(=O)c2cc(NS(=O)(=O)c3ccc(F)cc3)ccc2O1 | . | 109* | -2 | 106* | 86 | 0 | 11
C[C@@H]1CN([C@@H](C)CO)S(=O)(=O)c2ccc(Br)cc2O[C@H]1CN(C)C(=O)c1cccc(F)c1 | . | . | -1 | . | . | . | .
Cn1c(SCC(=O)n2c3c(c4ccccc42)CCCC3)nnc1-c1ccco1 | 0 | . | . | . | . | . | .
CC1(C)Cc2nc3nc(SCC(=O)c4ccc(Br)cc4)n(-c4ccccc4)c(=O)c3cc2CO1 | 0 | . | . | . | . | . | .
O=C(NC1CCCC1)N1CCCCN2[C@H](C1)[C@@H](c1ccc(/C=C/c3ccccc3)cc1)[C@@H]2CO | . | 75 | -1 | . | . | . | .
CN1c2ccc(C#Cc3cccnc3)cc2[C@H]2[C@H](CCN2S(=O)(=O)c2ccc(F)cc2)[C@H]1CO | . | 97* | 0 | 102* | 111* | 37* | 42*
COc1cccc(CN2CCCCN3[C@H](CO)[C@@H](c4ccc(C#Cc5cccnc5)cc4)[C@H]3C2)c1 | . | 94 | 1 | . | . | . | .
CN(C)C(=O)c1ccc(-c2ccc([C@@H]3[C@@H](CO)N4CCCCN(C(=O)C5CCCC5)C[C@@H]34)cc2)cc1 | . | 54 | . | . | . | . | .
COc1ccc(S(=O)(=O)Nc2ccc3c(c2)CC(=O)N([C@@H](C)CO)C[C@@H](C)[C@@H](CN(C)Cc2ccc4c(c2)OCO4)O3)cc1 | 1 | 52 | -1 | . | . | . | .
CC(C)C#Cc1ccc2c(c1)O[C@H](CN(C)C(=O)Nc1ccccc1)[C@H](C)CN([C@H](C)CO)S2(=O)=O | . | . | -1 | . | . | . | .
Cc1noc(C)c1S(=O)(=O)N(C)C[C@@H]1OCCCC[C@@H](C)Oc2ccc(NS(=O)(=O)c3ccc(F)cc3)cc2C(=O)N([C@@H](C)CO)C[C@@H]1C | 2 | 56 | 0 | . | . | . | .
C[C@@H]1CN([C@H](C)CO)C(=O)c2cc(NC(=O)Nc3ccc(C(F)(F)F)cc3)ccc2O[C@@H](C)CCCCO[C@H]1CN(C)C(=O)c1ccccc1 | . | ? | 0 | 103* | 113* | 3 | 3
COC(=O)[C@@H]1[C@@H](CO)[C@@H]2Cn3c(ccc(-c4ccccc4)c3=O)[C@@H]2N1Cc1cccc(F)c1 | . | ? | 7 | 26 | -17 | -8 | -1
O=S(=O)(c1cccs1)N1CCCCN2[C@H](C1)[C@H](c1ccc(C3=CCCC3)cc1)[C@@H]2CO | . | 76 | -1 | . | . | . | .
CC(C)CC#Cc1ccc2c(c1)O[C@H](CN(C)CC1CC1)[C@H](C)CN([C@@H](C)CO)S2(=O)=O | -2 | ? | -1 | 100* | 90 | 40* | 107*
O=C(C[C@@H]1C[C@@H]2c3cc(NC(=O)c4ccc5c(c4)OCO5)ccc3O[C@@H]2[C@H](CO)O1)NCc1ccc(Oc2ccccc2)cc1 | 0 | -11 | 0 | . | . | . | .
C[C@H](CO)N1C[C@H](C)[C@@H](CN(C)Cc2ccccc2)OCCCC[C@H](C)Oc2ccc(NC(=O)c3ccncc3)cc2C1=O | . | 74 | -1 | . | . | . | .
C/C=C/c1ccc([C@@H]2[C@@H](CO)N3CCCCN(S(=O)(=O)c4ccc(F)cc4)C[C@H]23)cc1 | . | 86 | -3 | . | . | . | .
Cc1ccc(-c2ccc3c(c2)O[C@H](CN(C)C(=O)C2CCCCC2)[C@@H](C)CN([C@H](C)CO)S3(=O)=O)cc1 | -3 | 112* | 3 | 108* | 103* | -16 | 94*
C[C@@H]1CN([C@@H](C)CO)C(=O)c2cc(NC(=O)Nc3ccccc3)ccc2O[C@@H](C)CCCCO[C@H]1CN(C)CC1CCCCC1 | 2 | 97* | -1 | 23 | 8 | -1 | 4
CCC(=O)N(C)C[C@H]1Oc2cc(C#CC3CCCCC3)ccc2S(=O)(=O)N([C@H](C)CO)C[C@@H]1C | . | 108* | 0 | 102* | 70 | 12 | 83*
O=C(O)C1CCCCC1C(=O)Nc1ccc([N+](=O)[O-])cc1 (stereo unspecified) | 0 | . | . | . | . | . | .
CCCN1C[C@H](C)[C@H](OC)CN(C)C(=O)c2cc(NC(=O)Nc3cccc(OC)c3)ccc2OC[C@H]1C | 0 | 39 | -1 | . | . | . | .
COc1ccccc1C(CCNCc1ccccc1)c1ccco1 (stereo unspecified) | 0 | . | . | . | . | . | .
CCc1cccc(C)c1NC(=O)CSc1nc2ccccc2c(=O)n1-c1cccc2ccccc12 | 2 | . | . | . | . | . | .
SMILES | IDH1 R132H inh | T cruzi growth-1 | KDM4C inh | T cruzi growth-2 | T cruzi growth-3 | 3T3 cytotox | NIH3T3 tox 2
O=C(Nc1ccccc1)N1CCCCN2[C@@H](CO)[C@H](c3ccc(-c4ccccc4)cc3)[C@@H]2C1 | . | 99* | 2 | 91 | 74 | 44* | 103*
C[C@@H]1CN([C@@H](C)CO)S(=O)(=O)c2ccc(C#Cc3ccc(F)cc3)cc2O[C@@H]1CN(C)C(=O)NC1CCCC1 | 0 | 115* | -5 | 101* | 87 | -19 | 74*
Cc1nnc(SCC(=O)Nc2ccccc2C(F)(F)F)s1 | 0 | . | . | . | . | . | .
O=C(O)CCc1ccc(-c2ccc(Cl)cc2)n1-c1ccc(C(=O)O)cc1 | 3 | . | . | . | . | . | .
O=C(O)[C@H]1O[C@@H](Oc2cc(O)c3c(=O)c(-c4ccc(O)cc4)coc3c2)[C@H](O)[C@@H](O)[C@@H]1O | 0 | . | . | . | . | . | .
C[C@@H]1CN([C@H](C)CO)C(=O)c2cccc(NC(=O)C3CCOCC3)c2O[C@H]1CN(C)Cc1ccc(Oc2ccccc2)cc1 | 1 | ? | -1 | 102* | 52 | 27 | 4
C[C@@H]1CN([C@@H](C)CO)C(=O)c2ccccc2-c2ccccc2CO[C@@H]1CN(C)C(=O)Nc1ccnc(N2CCOCC2)c1 | -1 | 106* | 7 | 107* | 88 | -1 | 28*
CC(=O)Nc1ccc(NC(=O)CN(c2ccc(C)cc2C)S(C)(=O)=O)cc1 | 0 | . | . | . | . | . | .
CCc1cnc(N2[C@H](C#N)[C@H](c3ccc(-c4cccc(F)c4)cc3)[C@H]2CO)s1 | . | 105* | -3 | 105* | 93 | 10 | 26*
O=C(N/N=C/c1nccs1)c1ccccn1 | -1 | . | . | . | . | . | .
COc1cccc(NC(=O)N(C)C[C@@H]2Oc3cc(-c4ccccc4F)ccc3S(=O)(=O)N([C@H](C)CO)C[C@@H]2C)c1 | 0 | 98* | . | 111* | 55 | 22 | 50*
O=C(C[C@H]1CC[C@H]2[C@@H](COC[C@H](O)CN2Cc2ccc(Oc3ccccc3)cc2)O1)Nc1nccs1 | . | 191* | 3 | 103* | 54 | 3 | 20
COc1ccc(C#Cc2ccc([C@@H]3[C@@H](CO)N4CCCCN(S(=O)(=O)c5ccccc5)C[C@@H]34)cc2)cc1 | . | 71 | . | . | . | . | .
